# From PubChem BioAssay
# Shown are actives, neighbours in structure and some others; about 3.2% of the full set was active somewhere.
# MEKK2 WT-MEK5: raises or lowers MEK5 binding to wildtype human MEKK2 PB1 domain; binding response (% of control), % at 10 µM; Q9Y2U5; bead flow cytometry, Alexa488-MEK5 binding to MEKK2 WT; actives lie on both sides; 290,000 compounds, 1.1% hits; in the data active means binding response below about 67% or above about 130%
# DSG3 Ab inh: inhibitors of pemphigus antibody binding to human desmoglein-3; P32926; DSG3-coupled beads, scFv-anti-DSG3-GFP binding, flow cytometry; stronger effect = lower value; binding (percent of control), % at 10 µM; 310,000 compounds, 0.48% hits; AID 588358;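 active means binding more than 3 SD below its plate's average and above zero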
# MEKK3 PB1 HTS: raises or lowers MEK5 binding to the human MEKK3 PB1 domain. Q99759. bead-based flow cytometry, Alexa488-MEK5 binding to MEKK3; actives lie on both sides; 0 = blocked by unlabeled MEK5, 100 = vehicle. binding response (% of control), % at 10 µM. 290,000 compounds, 1.4% hits. AID 1529;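 active means binding response more than 3 SD above or below the average of its plate-row segment, actives on both sides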;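 further: Alexa488 bead fluorescence after subtracting the streptavidin-only scavenger bead signal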
# Apaf1 inhib: human Apaf-1 inhibition; O14727; reconstituted apoptosome caspase-3 activity, DEVD-Rh110 fluorescence; inhibition, % at 20 µM; 330,000 compounds, 0.71% hits; active means inhibition of at least 40% at 20 µM;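 further: plate controls were DMSO wells for no effect and DEVD-CHO caspase inhibitor wells for full effect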
#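 Material: reconstituted apoptosome with Apaf-1, cytochrome c, caspase-9, procaspase-3, dATP; medium: pH 7.5 Hepes buffer with CHAPS, BSA, DTT; also added: cytochrome c and DEVD-Rh110 substrate; timing: 30 min plus 50 min, RT; signal: Rh110 fluorescence intensity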
# UBC13 polyUb: human UBC13 polyubiquitination inhibition; inhibition, % at 20 µM; P61088; AID 485273; 330,000 compounds, 0.47% hits; UBC13 polyubiquitin chain formation, TR-FRET; in the data active means inhibition above about 45%, passing the limit was not always enough
# Target sequence (P61088 whole entry, looked up): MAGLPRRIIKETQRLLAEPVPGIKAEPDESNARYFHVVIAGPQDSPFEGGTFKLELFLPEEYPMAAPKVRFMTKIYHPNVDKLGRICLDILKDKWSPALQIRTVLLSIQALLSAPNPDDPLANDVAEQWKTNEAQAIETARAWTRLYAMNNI
# MEKK2 mut-MEK5: signal of MEK5 binding to mutant human MEKK2 PB1 domain; 290,000 compounds, 0.35% hits; percent response, % at 10 µM; bead flow cytometry, Alexa488-MEK5 binding to MEKK2 mutant; AID 1530; in the data active means percent response above about 24%, passing the limit was not always enough
# MEKK2wt confirm: raises or lowers MEK5 binding to wildtype human MEKK2, retest; shares compounds with MEKK3 PB1 HTS; bead flow cytometry, Alexa488-MEK5 binding to MEKK2 WT; actives lie on both sides; binding response (% of control), % at 10 µM; 5,900 compounds, 2.4% hits; AID 1892; in the data active means binding response below about 16% or above about 210%; inactive means in between
# MEKK2mut confirm: signal of MEK5 binding to mutant human MEKK2, retest; bead flow cytometry, Alexa488-MEK5 binding to MEKK2 mutant; percent response, % at 10 µM; shares compounds with MEKK3 PB1 HTS; 5,900 compounds, 2% hits; in the data active means percent response mostly above about 71%, no sharp cut-off; inactive means mostly below about 38%;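 further: higher means compound restores mutant binding toward wildtype level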
# MEKK3-MEK5 inh: MEKK3-MEK5 PB1 inhibition, single concentration confirmation; shares compounds with MEKK3 PB1 HTS; bead flow cytometry, Alexa488-MEK5 binding to MEKK3; stronger effect = lower value; binding response (% of control), % at 10 µM; 5,900 compounds, 1.8% hits;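 active means binding response below 72% of control, or above a set upper limit, though filed actives all read lower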;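 further: 100% = DMSO only wells and 0% = binding blocked by excess unlabeled MEK5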
# Starred values were filed as active, the others as inactive; x = no result given; [ ] = another dose, or the depositor's remark.
SMILES,MEKK2 WT-MEK5,DSG3 Ab inh,MEKK3 PB1 HTS,Apaf1 inhib,UBC13 polyUb,MEKK2 mut-MEK5,MEKK2wt confirm,MEKK2mut confirm,MEKK3-MEK5 inh
CSc1cccc(NC(=O)CSc2ncccc2C(=O)Oc2cccc([N+](=O)[O-])c2)c1,104.0,102.2,121.0,3.5,-15.0,0.0,x,x,x
COc1ccc(-c2cc(C(=O)OCC(=O)c3ccc(C)c([N+](=O)[O-])c3)c3ccccc3n2)cc1,103.0,98.5,130.0*,-12.1,4.1,0.0,94.0,-3.0,97.0
Cc1cnc(NC(=O)Nc2ccccc2)c(C)n1,103.0,110.5,106.0,-5.6,8.1,11.0,x,x,x
CN1CCN(S(=O)(=O)c2ccc(NC(=O)c3ccc(Br)o3)cc2)CC1,51.0,96.9,41.0*[inhibitor],-12.6,1.0,-9.0,111.0,10.0,110.0
COc1ccc(-n2c(=O)c3ccccc3n(CC(=O)NC3CCCCC3)c2=O)cc1OC,82.0,97.7,102.0,-11.7,-7.5,-6.0,x,x,x
O=C(NCc1ccco1)c1cccs1,84.0,98.6,77.0*[inhibitor],-21.0,2.6,-11.0,100.0,-1.0,97.0
CC1CCCCC1NC(=O)COC(=O)c1ccc2c(c1)OCCO2 (stereo not drawn),x,98.3,x,-7.5,-3.5,x,x,x,x
Cc1cc(SCc2ccccc2)nc(=O)[nH]1,2.0*[inhibitor],x,2.0*[inhibitor],4.0,-7.7,-17.0,94.0,-1.0,91.0
c1ccc2c(c1)cnc1ccccc12,33.0*[inhibitor],104.2,37.0*[inhibitor],-16.0,-4.3,-13.0,104.0,3.0,107.0
O=c1c2ccccc2nnn1-c1ccccc1[N+](=O)[O-],x,105.1,x,x,x,x,x,x,x
O=C(C1CCCO1)N1CCN(c2ccccn2)CC1 (stereo not drawn),82.0,110.9,73.0*[inhibitor],-18.0,6.7,-3.0,100.0,-1.0,102.0
COc1cc2c(C(=O)NCCN(C)C)cn(CC(C)C)c(=O)c2cc1OC,102.0,91.5,103.0,-5.8,12.7,1.0,x,x,x
Cc1ccc(NCC(=O)c2ccccc2)cc1Cl,108.0,103.6,108.0,-1.5,-1.4,2.0,x,x,x
Cc1cccc(N=Cc2cc3c(cc2[N+](=O)[O-])OCO3)c1,100.0,x,103.0,35.1,-24.2,1.0,x,x,x
CCOC(=O)c1cc2cc([N+](=O)[O-])cc(OC)c2oc1=O,108.0,83.5,105.0,-3.7,-8.4,6.0,x,x,x
Cc1cccc(C(=O)Nc2sc3c(c2C(=O)O)CCC3)c1,84.0,88.6,75.0*[inhibitor],-14.7,21.4,-14.0,96.0,-8.0,98.0
Brc1ccc(Nc2ncnc3[nH]ncc23)cc1,68.0,103.5,73.0*[inhibitor],9.7,16.9,-30.0,101.0,2.0,101.0
CC1=C(C(=O)N(C)C)CC(CC(=O)NCC2CCCCC2)C(=O)N1CCCN1CCCC1=O (stereo not drawn),x,105.7,x,x,x,x,x,x,x
Cc1ccc(S(=O)(=O)c2nc(N3CCOCC3)sc2Cl)cc1,119.0,112.8,124.0*,-5.8,1.7,7.0,106.0,1.0,110.0
COc1cc2oc(-c3ccc(O)cc3)cc(=O)c2c(OC)c1O,35.0*[inhibitor],96.2,37.0*[inhibitor],1.4,24.6,-14.0,100.0,-5.0,101.0
Cc1ccc(-n2cc(CN(C)CCc3cn[nH]c3)c(-c3cccc(C)c3)n2)cc1,158.0*,105.2,100.0,22.6,21.5,47.0,119.0,8.0,107.0
CC(=O)Nc1cc(NC(C)=O)ncn1,57.0,102.0,48.0*[inhibitor],5.8,-2.9,9.0,99.0,-6.0,100.0
COc1cccc(C(=O)COC(=O)c2n[nH]c(=O)c3ccccc23)c1,71.0,96.5,60.0*[inhibitor],7.5,5.0,-12.0,101.0,4.0,104.0
CN1C(=O)N(CC(=O)Nc2sccc2C(N)=O)C(=O)C12CCCCC2,x,x,x,2.7,-8.1,x,x,x,x
CC1=CC2=NC(=O)CC(C)(C(=O)N(CC(=O)NC3CCCC3)c3cc(C)cc(C)c3)N2C=C1 (stereo not drawn),128.0,95.0,150.0*,0.5,5.2,6.0,104.0,8.0,103.0
SMILES,MEKK2 WT-MEK5,DSG3 Ab inh,MEKK3 PB1 HTS,Apaf1 inhib,UBC13 polyUb,MEKK2 mut-MEK5,MEKK2wt confirm,MEKK2mut confirm,MEKK3-MEK5 inh
CC(=O)OC(C(=O)NC1CCCCC1)c1ccncc1 (stereo not drawn),83.0,x,75.0*[inhibitor],-8.8,-1.7,-15.0,98.0,-5.0,101.0
CCOC(=O)CCC(NC(=O)CCCCC(=O)NC(CCC(=O)OCC)C(=O)OCC)C(=O)OCC (stereo not drawn),107.0,103.5,130.0*,3.1,-10.2,1.0,106.0,0.0,103.0
CCOC(=O)NN1C(=O)c2ccccc2NC1c1ccc(N(C)C)cc1 (stereo not drawn),109.0,101.6,144.0*,-2.8,6.5,1.0,103.0,10.0,107.0
COc1ccc(OC)c(Nc2nc(NCc3ccco3)c3ccccc3n2)c1,206.0*,108.2,117.0,7.8,21.1,24.0*,175.0,61.0,109.0
CCn1c(C)nc2cc(C(=O)NNC(=S)Nc3ccc(C)cc3)ccc21,89.0,98.2,88.0,-0.3,-5.8,-11.0,x,x,x
CCOc1ccccc1NC(=O)NCc1ccccc1,95.0,93.5,92.0,-11.1,6.4,-10.0,x,x,x
O=C(O)CCCn1c(O)c(C=C2N=c3ccccc3=N2)sc1=S,77.0,98.5,81.0,-19.2,-4.1,-8.0,x,x,x
COc1ccc(Nc2c3c(nc4c(-c5ccccc5)c(C)nn24)CCC3)cc1,116.0,101.1,128.0*,11.7,8.7,0.0,98.0,0.0,106.0
CCCc1ccc(S(=O)(=O)Nc2ccc(C)c(NS(C)(=O)=O)c2)cc1,106.0,97.4,104.0,14.6,1.9,1.0,x,x,x
CN(Cc1ccccc1)S(=O)(=O)c1ccc(Cl)c(C(=O)N2CCOCC2)c1,x,99.5,x,x,x,x,x,x,x
CN(C)c1ccc(C(=O)NN2C(=O)c3ccccc3C2=O)cc1,120.0,101.1,132.0*,-11.7,-1.9,1.0,104.0,1.0,103.0
Cc1cc(O)c(CN2CCN(S(=O)(=O)c3cccs3)CC2)cc1C(C)C,x,94.8,x,11.5,12.1,x,x,x,x
CCN(Cc1ccccc1)c1ccc(/C=N/N=C(N)N)cc1,115.0,107.3,93.0,17.6,42.7,3.0,x,x,x
CC(C)(C)C1CCC(CN2CCC(CN3C(=O)C(=O)NC[C@@H]3Cc3ccccc3)CC2)CC1 (stereo partly drawn),x,112.0,x,x,x,x,x,x,x
